According to ChEMBL document CHEMBL4689842, “EUbOPEN Chemogenomics Library wave 1” (2021):

System: HEK-293T
Assay: Multiplex assay against HEK293T;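 on Population Tubulin-Different-Phenotype (%): share of the cells with healthy nuclei that show this phenotype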
Assay type: toxicity, cell-based
Conditions: human
Method in brief: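 Cells were classed with CellPathfinder machine-learning gating, first as Hoechst high-intensity objects or normal cells, then (normal cells) as healthy, pyknosed or fragmented nuclei, and finally (pyknosed cells) as mitotic or apoptotic. Staining of live cells at seeding used Hoechst33342, BioTracker Green Microtubule Cytoskeleton Dye, MitoTracker Red and Annexin V Alexa Fluor 680, with imaging on a CQ1 microscope at 37°C and 5% CO2 after compound addition. Tubulin, mitochondrial-mass and membrane-permeability phenotypes are per cents of healthy-nucleus cells.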

[1] = 12 h, 1 µM, compound concentration 1 uM, replicate 1
[2] = 12 h, 1 µM, compound concentration 1 uM, replicate 2
[3] = 12 h, 10 µM, compound concentration 10 uM, replicate 1
[4] = 12 h, 10 µM, compound concentration 10 uM, replicate 2
[5] = 24 h, 1 µM, compound concentration 1 uM, replicate 1
[6] = 24 h, 1 µM, compound concentration 1 uM, replicate 2
[7] = 24 h, 10 µM, compound concentration 10 uM, replicate 1
[8] = 24 h, 10 µM, compound concentration 10 uM, replicate 2

SMILES: CCOc1cc(N2CCC(O)CC2)ccc1Nc1ncc2c(n1)N(C1CCCC1)CCC(=O)N2C
- Population Apoptotic (%) [1]: 17%
- Population Fragmented Nuclei (%) [1]: 18%
- Population Healthy Nuclei (%) [1]: 58%
- Population Hoechst High Intensity Objects (%) [1]: 13%
- Population Membrane Permeable-Phenotype (%) [1]: 3%
- Population Mitochondria Different-Phenotype (%) [1]: 5%
- Population Mitotic Cells (%) [1]: 82%
- Population Normal (%) [1]: 86%
- Population Pyknosed Nuclei (%) [1]: 22%
- Population Tubulin-Different-Phenotype (%) [1]: 3%
- Total Cell Count [1]: 614
- Population Apoptotic (%) [2]: 4%
- Population Fragmented Nuclei (%) [2]: 6%
- Population Healthy Nuclei (%) [2]: 87%
- Population Hoechst High Intensity Objects (%) [2]: 2%
- Population Membrane Permeable-Phenotype (%) [2]: 1%
- Population Mitochondria Different-Phenotype (%) [2]: 15%
- Population Mitotic Cells (%) [2]: 95%
- Population Normal (%) [2]: 97%
- Population Pyknosed Nuclei (%) [2]: 5%
- Population Tubulin-Different-Phenotype (%) [2]: 5%
- Total Cell Count [2]: 1724
- Population Apoptotic (%) [3]: 14%
- Population Fragmented Nuclei (%) [3]: 18%
- Population Healthy Nuclei (%) [3]: 62%
- Population Hoechst High Intensity Objects (%) [3]: 13%
- Population Membrane Permeable-Phenotype (%) [3]: 4%
- Population Mitochondria Different-Phenotype (%) [3]: 5%
- Population Mitotic Cells (%) [3]: 85%
- Population Normal (%) [3]: 86%
- Population Pyknosed Nuclei (%) [3]: 19%
- Population Tubulin-Different-Phenotype (%) [3]: 4%
- Total Cell Count [3]: 550
- Population Apoptotic (%) [4]: 8%
- Population Fragmented Nuclei (%) [4]: 9%
- Population Healthy Nuclei (%) [4]: 86%
- Population Hoechst High Intensity Objects (%) [4]: 1%
- Population Membrane Permeable-Phenotype (%) [4]: 0%
- Population Mitotic Cells (%) [4]: 92%
- Population Normal (%) [4]: 98%
- Population Pyknosed Nuclei (%) [4]: 4%
- Population Tubulin-Different-Phenotype (%) [4]: 2%
- Total Cell Count [4]: 1779
- Population Apoptotic (%) [5]: 19%
- Population Fragmented Nuclei (%) [5]: 16%
- Population Healthy Nuclei (%) [5]: 73%
- Population Hoechst High Intensity Objects (%) [5]: 7%
- Population Membrane Permeable-Phenotype (%) [5]: 2%
- Population Mitochondria Different-Phenotype (%) [5]: 4%
- Population Mitotic Cells (%) [5]: 80%
- Population Normal (%) [5]: 92%
- Population Pyknosed Nuclei (%) [5]: 9%
- Population Tubulin-Different-Phenotype (%) [5]: 3%
- Total Cell Count [5]: 619
- Population Apoptotic (%) [6]: 4%
- Population Fragmented Nuclei (%) [6]: 26%
- Population Healthy Nuclei (%) [6]: 72%
- Population Hoechst High Intensity Objects (%) [6]: 3%
- Population Membrane Permeable-Phenotype (%) [6]: 0%
- Population Mitochondria Different-Phenotype (%) [6]: 3%
- Population Mitotic Cells (%) [6]: 95%
- Population Normal (%) [6]: 96%
- Population Pyknosed Nuclei (%) [6]: 1%
- Population Tubulin-Different-Phenotype (%) [6]: 1%
- Total Cell Count [6]: 2649
- Population Apoptotic (%) [7]: 19%
- Population Fragmented Nuclei (%) [7]: 13%
- Population Healthy Nuclei (%) [7]: 76%
- Population Hoechst High Intensity Objects (%) [7]: 6%
- Population Membrane Permeable-Phenotype (%) [7]: 8%
- Population Mitochondria Different-Phenotype (%) [7]: 5%
- Population Mitotic Cells (%) [7]: 80%
- Population Normal (%) [7]: 93%
- Population Pyknosed Nuclei (%) [7]: 9%
- Population Tubulin-Different-Phenotype (%) [7]: 2%
- Total Cell Count [7]: 597
- Population Apoptotic (%) [8]: 0%
- Population Fragmented Nuclei (%) [8]: 27%
- Population Healthy Nuclei (%) [8]: 70%
- Population Hoechst High Intensity Objects (%) [8]: 3%
- Population Membrane Permeable-Phenotype (%) [8]: 2%
- Population Mitochondria Different-Phenotype (%) [8]: 0%
- Population Mitotic Cells (%) [8]: 100%
- Population Normal (%) [8]: 96%
- Population Pyknosed Nuclei (%) [8]: 1%
- Total Cell Count [8]: 3112
